Data as given in PubChem BioAssay AID488937 (Broad Institute, 2010).
Inconclusive results are not listed. The source made the active and inactive calls.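 How the source made its calls: active means compounds whose fitted half-maximal growth inhibition dose is no more than ten times the top tested dose; inconclusive means flat curve inhibiting 30 to 70%, or poor curve fit; inactive means flat within 30%, weaker potency, or rising signal.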

Assay: single-agent toxicity toward C. albicans – CaCi-2 strain, dry powder, set 3, counter-screen for reversing antifungal drug resistance, dose response (AID 488937)
Details: C. albicans CaCi-2 growth, Alamar Blue fluorescence, 48 h; series mostly up to 26 µM; activity change, negative = inhibition: at the top concentration
Outline: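 System: Candida albicans strain CaCi-2 yeast, fluconazole absent; quantity: inoculum A600 0.00015; buffer or medium: RPMI growth medium, no fluconazole added; schedule: 48 h growth at 37 °C, dye 2 h; signal: Alamar Blue fluorescence, final 1:200; read-out: relative yeast growth by fluorescence; benchmarks: geldanamycin as positive (growth inhibition) control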

Compound	activity change, negative = inhibition
Cc1cccc(N2CCN(C(=O)c3ccc(Cl)cc3)CC2)n1	-16.8% (inactive)
N#Cc1ccc(C(=O)N2CCN(c3ccccn3)CC2)cc1	-6.52% (inactive)
COCCC(=O)N1CCN(c2ccccn2)CC1	-10.3% (inactive)
CCCCC(=O)N1CCN(c2ccccn2)CC1	-20.4% (inactive)
COc1ccc(C(=O)N2CCN(c3ccccn3)CC2)cc1	-9.02% (inactive)
COc1cccnc1N1CCN(C(=O)c2ccc(Cl)cc2)CC1	-3.13% (inactive)
Cc1ccnc(N2CCN(C(=O)c3ccc(Cl)cc3)CC2)c1	-5.16% (inactive)
Cc1ccc(N2CCN(C(=O)c3ccc(Cl)cc3)CC2)nc1	-27.7% (inactive)
CC(C)C(=O)N1CCN(c2ccccn2)CC1	-24.5% (inactive)
O=C(c1ccc(Cl)cc1)N1CCN(c2ccc(C(F)(F)F)cn2)CC1	-1.49% (inactive)
Cc1ccc(C(=O)N2CCN(c3ccccn3)CC2)cc1	-9.55% (inactive)
O=C(c1ccccc1)N1CCN(c2ccccn2)CC1	-14% (inactive)
O=C(c1ccc(Cl)cc1)N1CCN(c2nccs2)CC1	-6.15% (inactive)
O=C(c1ccc(Cl)cc1)N1CCN(c2cnccn2)CC1	-13.9% (inactive)
Cn1ccnc1N1CCN(C(=O)c2ccc(Cl)cc2)CC1	-14% (inactive)
O=C(c1ccc(Cl)cc1)N1CCN(c2cccc(C(F)(F)F)n2)CC1	-5.42% (inactive)
O=C(c1ccc(Cl)cc1)N1CCN(c2nc3ccccc3o2)CC1	-31.6% (inactive)
Cc1ccc(N2CCN(C(=O)c3ccc(Cl)cc3)CC2)nn1	-7.26% (inactive)
O=C(c1ccccc1Cl)N1CCN(c2ccccn2)CC1	-25.8% (inactive)
N#Cc1cccnc1N1CCN(C(=O)c2ccc(Cl)cc2)CC1	-4.97% (inactive)
O=C(c1ccc(Cl)cc1)N1CCN(c2nc3ccccc3s2)CC1	-1.53% (inactive)
O=C(c1ccc(Cl)cc1)N1CCN(c2ncccn2)CC1	2.79% (inactive)
O=C(c1ccc(F)cc1)N1CCN(c2ccccn2)CC1	-4.39% (inactive)
